# Tests used:
# [1] = cited from earlier work
# [2] = single oral dose of radio-labelled ixazomib, five patients with advanced cancer; cited from earlier work
# [3] = tested on: human cDNA-expressed CYP isozymes; details: clinically relevant ixazomib concentrations; cited from earlier work
# [4] = previous population PK analysis, four phase I studies; cited from earlier work
# [5] = Population pharmacokinetic analysis; assay type: in vivo, human
# In short: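 Plasma from 755 adults with advanced haematologic or non-haematologic malignancies given oral (BSA-based or fixed) or IV (BSA-based) doses, weekly (28-day cycle) or twice-weekly (21-day cycle); sampled pre-dose and post-dose. LC-MS/MS with 13C9-labelled internal standard, linear 0.5–500 ng/mL. Three-compartment model, first-order absorption with lag; additive log-scale residual error; stepwise covariate selection, p = 0.01 plus ≥10% variance reduction.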
# [6] = cited from earlier work; remark: listed apart in the source
# [7] = Individual predicted exposure; assay type: in vivo, human; details: oral ixazomib; figure value with 95% CI
# [8] = tested on: patients with multiple myeloma; details: ixazomib plus lenalidomide-dexamethasone vs placebo plus lenalidomide-dexamethasone, TOURMALINE-MM1; cited from earlier work
# [9] = Western patients, weekly dose; cited from earlier work
# [10] = after a high-calorie high-fat meal; cited from earlier work
# [11] = typical (population) parameter estimates
smiles,measurement,setting,value
CC(C)C[C@H](NC(=O)CNC(=O)c1cc(Cl)ccc1Cl)B(O)O [ixazomib],Dose dependence of exposure (AUC),[1],dose-proportional increases in exposure
same,Accumulation ratio for AUC,[1]; once-weekly repeat-dose administration,approximately 2
same,Median time to maximum plasma concentration,"[1]; post-dose, oral",1 h
same,Administered radioactivity excreted in feces,[2],22%
same,Administered radioactivity excreted in urine,[2],62%
same,Contribution of specific CYP isozymes to ixazomib metabolism,[3],no specific CYP isozyme predominantly contributed
same,Estimated absolute bioavailability,[4],60%
same,Inter-individual variability on log CL,[5]; % coefficient of variation,44%
same,Inter-individual variability on log F,[5]; % coefficient of variation,73%
same,Inter-individual variability on log V4,[5]; % coefficient of variation,79%
same,Change in V4 at the 5th percentile of BSA relative to median BSA,[5]; BSA 1.5 m^2 vs median 1.87 m^2,−37%
same,Change in V4 at the 95th percentile of BSA relative to median BSA,[5]; BSA 2.25 m^2 vs median 1.87 m^2,+46%
same,Impact of BSA on CL,[5]; BSA had a small effect on V4,did not impact CL
same,Effect of age on ixazomib PK parameters,[5]; age 23–91 years,not found to have a clinically relevant effect
same,Correlation between log CL and log F (random effects),[5]; coefficient of correlation,82%
same,"Impact of BSA on V4 (V4[BSA]), estimate",[5]; covariate coefficient of power function,2.06
same,"Absorption lag time (TLAG), untransformed parameter",[5]; final model,13 min
same,"Absorption rate constant (Ka), untransformed parameter",[5]; final model,0.34 h⁻¹
same,"Volume of the first peripheral compartment (V3), untransformed parameter",[5]; final model,309 L
same,"Volume of the second peripheral compartment (V4), untransformed parameter","[5]; final model, at median BSA",205 L
same,Impact of CrCl and total bilirubin on ixazomib pharmacokinetics,"[5]; mild or moderate renal impairment (CrCl 30–90 mL/min), mild hepatic impairment",neither CrCl nor total bilirubin had any clinically relevant impact
same,"Absorption rate constant (log Ka), estimate","[5]; raw NONMEM estimate, log scale",−1.09
same,"Volume of the first peripheral compartment (log V3), estimate","[5]; raw NONMEM estimate, log scale",5.73
same,"Volume of the second peripheral compartment (log V4), estimate","[5]; raw NONMEM estimate, log scale",5.32
same,Population estimate of steady-state volume of distribution,[5]; [11],527 L
same,"Population estimate of t1/2,γ",[5]; [11],224 h
same,Decrease in systemic exposure (AUC) of ixazomib with rifampin,[6]; co-administration of strong pleiotropic PXR-mediated inducer rifampin,74%
same,Effect of the strong CYP3A inhibitor clarithromycin on ixazomib pharmacokinetics,[6]; controlled phase I clinical study,absence of an effect
same,"Percent change in mean AUC∞, Asian race relative to White race",[7],35%
same,Improvement in progression-free survival,[8],35%
same,Maximum tolerated dose,[9],5.5 mg
same,Reduction in peak plasma concentration with food,[10],69%
same,Reduction in total systemic exposure (AUC) with food,[10],28%

# Reference: article PMC5648746 (Clinical Pharmacokinetics, 2017)
